Reference: ChEMBL document CHEMBL5653613 (Mol Cancer Ther, 2013)
Calls of active or inactive are those of the source. No cut-off for these calls is given here.

How the values were obtained:
[1] = (§1) Effect on cisplatin resistance in human T47D cells with compound-induced polyploidy assessed as change in cisplatin-induced cytotoxicity by measuring increase in cisplatin IC50 at 5 umol/L preincubated for 72 hrs followed by compound washout and subsequent cisplatin treatment for 72 hrs by MTS assay; type: functional, cell-based
ZR-75-1 [2] = experiment: Induction of apoptosis in human ZR-75-1 cells assessed as late cells at 5 umol/L incubated for 3 days by Annexin V/PI staining based flow cytometry (reference value: 3.8 %); type: functional; conditions: dose 5 µmol/L; time 3 day; at 5 µM
T47D [3] = experiment: Inhibition of cell proliferation of human T47D cells with RON-/- at 5 umol/L incubated for 72 hrs followed by media replacement without compound measured upto 10 days by microscopic analysis; type: functional, cell-based; conditions: dose 5.0 µmol/L
T47D [4] = experiment: Induction of cell cycle arrest at telophase in human T47D cells at 5 umol/L preincubated for 24 hrs followed by extensive compound washout and subsequent culturing in compound-free media measured upto 120 mins by immunofluorescence staining based analysis; type: functional; conditions: dose 5.0 µmol/L
How it was run: (§2)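 T-47D cells were treated at 37°C with 5 µmol/L for 24 h, washed extensively, then cultured in DMEM with 10% FBS for 30, 60 and 120 min. α- and γ-tubulin were detected by immunofluorescence with DAPI, imaged at 400×. The control was a 24 h preincubation with 5 µmol/L RO-3306. One of 2 experiments.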

MCF7 [5] = experiment: Cytotoxicity against human MCF7 cells at 1 to 2.5 umol/L incubated for 72 hrs by MTS assay; type: functional, cell-based; conditions: dose 1-2.5 µmol/L
T47D [6] = experiment: Induction of polyploidy in human T47D cells assessed as cells with 16N chromosome contents at 5 uM incubated for 24 hrs by PI staining based flow cytometry (reference value: 0); type: functional
T47D [7] = experiment: Induction of apoptosis in human T47D cells assessed as cell death at 5 uM; type: functional, cell-based; conditions: TDE = time-dependent effect
T47D [8] = experiment: Induction of cell cycle arrest at cytokinesis in human T47D cells at 5 umol/L preincubated for 24 hrs followed by extensive compound washout and subsequent culturing in compound-free media measured upto 120 mins by immunofluorescence staining based analysis; type: functional; conditions: dose 5.0 µmol/L; how it was run: as §2
[9] = as §1, with “doxorubicin” for “cisplatin”, “doxorubicin-induced” for “cisplatin-induced”; type: functional, cell-based
T47D [10] = experiment: Downregulation of histone H3 expression in human T47D cells at 5 umol/L incubated upto 72 hrs by Western blot analysis; type: functional, cell-based; conditions: dose 5.0 µmol/L
How it was run: (§3)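 Cells were treated with 5 µmol/L for 0, 24, 48 and 72 h. Lysates were immunoblotted for AURK-B, phospho-Ser10 histone H3 and total histone H3, with β-actin reprobe as the loading control. Detection by enhanced chemiluminescence.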

MCF7 [11] = experiment: Induction of apoptosis in human MCF7 cells assessed as rate of apoptotic cell death at 5 umol/L by annexin V/PI staining based flow cytometry relative to control; type: functional; conditions: dose 5 µmol/L; at 5 µM
T-47D (Homo sapiens) = experiment: Disruption of microtubule dynamics in human T-47D cells at 5 umol/L incubated upto 72 hrs by immunofluorescence staining based analysis; conditions: dose 5.0 µmol/L
T47D [12] = experiment: Induction of apoptosis in human T47D cells assessed as rate of apoptotic cell death at 5 umol/L by annexin V/PI staining based flow cytometry relative to control; type: functional; conditions: dose 5 µmol/L; at 5 µM
MCF7 [13] = experiment: Induction of polyploidy in human MCF7 cells assessed as cells with 8N chromosome contents at 5 uM incubated for 24 hrs by PI staining based flow cytometry (reference value: 0); type: functional
T47D [14] = experiment: Induction of polyploidy in human T47D cells assessed as cells with 2N chromosome contents at 5 uM incubated for 72 hrs by PI staining based flow cytometry (reference value: 48); type: functional
ZR-75-1 [15] = experiment: Induction of polyploidy in human ZR-75-1 cells assessed as cells with 4N chromosome contents at 5 uM incubated for 48 hrs by PI staining based flow cytometry (reference value: 35); type: functional
[16] = as §1, with “paclitaxel” for “cisplatin”, “paclitaxel-induced” for “cisplatin-induced”; type: functional, cell-based
ZR-75-1 [17] = experiment: Downregulation of histone H3 expression in human ZR-75-1 cells at 5 umol/L incubated upto 72 hrs by Western blot analysis; type: functional, cell-based; conditions: dose 5.0 µmol/L; how it was run: as §3
ZR-75-1 [18] = experiment: Induction of apoptosis in human ZR-75-1 cells assessed as early cells at 5 umol/L incubated for 3 days by Annexin V/PI staining based flow cytometry (reference value: 0.5 %); type: functional; conditions: dose 5 µmol/L; time 3 day; at 5 µM
ZR-75-1 [19] = experiment: Induction of polyploidy in human ZR-75-1 cells at 5 umol/L by microscopic analysis; type: functional, cell-based; conditions: dose 5.0 µmol/L, time 72.0 hrs, TDE = time-dependent effect
T47D [20] = experiment: Induction of polyploidy in human T47D cells assessed as cells with 4N chromosome contents at 5 uM incubated for 24 hrs by PI staining based flow cytometry (reference value: 35); type: functional
ZR-75-1 [21] = experiment: Induction of apoptosis in human ZR-75-1 cells assessed as rate of apoptotic cell death at 5 umol/L by annexin V/PI staining based flow cytometry relative to control; type: functional; conditions: dose 5 µmol/L; at 5 µM
T47D [22] = experiment: Induction of polyploidy in human T47D cells at 10 umol/L incubated for 72 hrs by microscopic analysis relative to control; type: functional; conditions: dose 10 µmol/L, at 10 µM
How it was run: (§4)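 Cells stained with Hema-3 and photographed under a light microscope with CCD camera. Polyploid cells scored as percent of the population.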

T47D [23] = experiment: Induction of polyploidy in human T47D cells assessed as cells with 4N chromosome contents at 5 uM incubated for 72 hrs by PI staining based flow cytometry (reference value: 35); type: functional
ZR-75-1 [24] = experiment: Induction of polyploidy in human ZR-75-1 cells assessed as cells with 16N chromosome contents at 5 uM incubated for 72 hrs by PI staining based flow cytometry (reference value: 0); type: functional
ZR-75-1 [25] = experiment: Induction of polyploidy in human ZR-75-1 cells at 5 uM incubated for 72 hrs by microscopic analysis; type: functional, cell-based; how it was run: as §4
MCF7 [26] = experiment: Induction of polyploidy in human MCF7 cells assessed as cells with 16N chromosome contents at 5 uM incubated for 24 hrs by PI staining based flow cytometry (reference value: 0); type: functional
MCF7 [27] = experiment: Induction of polyploidy in human MCF7 cells at 5 to 10 umol/L incubated for 72 hrs by microscopic analysis relative to control; type: functional; conditions: dose 5-10 µmol/L, at 5 to 10 µM; how it was run: as §4
T47D [28] = experiment: Induction of polyploidy in human T47D cells at 5 umol/L incubated for 72 hrs by microscopic analysis relative to control; type: functional; conditions: dose 5 µmol/L, at 5 µM; how it was run: as §4
MCF7 [29] = experiment: Induction of apoptosis in human MCF7 cells assessed as viable cells at 5 umol/L incubated for 3 days by Annexin V/PI staining based flow cytometry (reference value: 98.1 %); type: functional; conditions: MCF7, 72 h, dose 5 µmol/L, time 3 day, read-out: Activity
[30] = Cmax in athymic mouse xenografted with human GTL-16 cells at 6.25 mg/kg, po qd for 14 days consecutively; type: ADME, organism-based; conditions: in vivo, time 14 day
T47D [31] = experiment: Induction of polyploidy in human T47D cells assessed as cells with 16N chromosome contents at 5 uM incubated for 48 hrs by PI staining based flow cytometry (reference value: 0); type: functional
T47D [32] = experiment: Induction of polyploidy in human T47D cells at 5 uM incubated for 72 hrs by microscopic analysis; type: functional, cell-based; how it was run: as §4

## CCOc1ccn(-c2ccc(F)cc2)c(=O)c1C(=O)Nc1ccc(Oc2ccnc(N)c2Cl)c(F)c1 [BMS-777607]
[1]
  IC50: 0.0091 µM
ZR-75-1 [2]
  Activity: 7.4%
T47D [3]
  inhibition: inactive
T47D [4]
  Activity: Active
MCF7 [5]
  Activity: inactive
T47D [6]
  Activity: 10
T47D [7]
  Activity: Tde
T47D [8]
  Activity: Active
[9]
  IC50: 1.42 µM
T47D [10]
  Activity: inactive
MCF7 [11]
  Activity: 2.2%
T-47D (Homo sapiens)
  Activity: Active
T47D [12]
  Activity: 10.3%
MCF7 [13]
  Activity: 14
T47D [14]
  Activity: 7.5
ZR-75-1 [15]
  Activity: 12
[16]
  IC50: 0.0316 µM
ZR-75-1 [17]
  Activity: inactive
ZR-75-1 [18]
  Activity: 2.3%
ZR-75-1 [19]
  Activity: Tde
T47D [20]
  Activity: 20
ZR-75-1 [21]
  Activity: 9.7%
T47D [22]
  Activity: 86%
T47D [23]
  Activity: 20
ZR-75-1 [24]
  Activity: 32
ZR-75-1 [25]
  Activity: Active
MCF7 [26]
  Activity: 0
MCF7 [27]
  Activity: 36%
T47D [28]
  Activity: 78%
MCF7 [29]
  viability at 5 µM: 97.3%
[30]
  Cmax: 4.5 µM
T47D [31]
  Activity: 18.5
T47D [32]
  Activity: Active
